Measurements as given in publication PMC7145530 (Nucleic Acids Research, 2019).
Read-outs that look alike come from different tables or passages of the source.

Key:
ALKBH3 [1] = target: T1, ALKBH3 (Homo sapiens, UniProt Q96Q83); experiment: Isothermal titration calorimetry; format: binding; conditions: ITC, 25°C; 1 mM peptide into 15 μM ALKBH3
T1 sequence (Q96Q83 1-286): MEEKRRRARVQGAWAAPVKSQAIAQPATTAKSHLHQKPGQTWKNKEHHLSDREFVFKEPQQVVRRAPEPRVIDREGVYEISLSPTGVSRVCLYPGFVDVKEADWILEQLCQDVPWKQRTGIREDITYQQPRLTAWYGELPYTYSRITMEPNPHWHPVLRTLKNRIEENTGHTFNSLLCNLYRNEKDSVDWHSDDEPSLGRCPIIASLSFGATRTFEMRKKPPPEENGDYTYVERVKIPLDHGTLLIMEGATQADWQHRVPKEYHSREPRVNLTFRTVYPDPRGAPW

ALKBH3 [2] = target: T1, ALKBH3; experiment: Demethylation assay by direct detection of formaldehyde; format: biochemical; conditions: ferrozine 1 mM or succinate 5 mM; ALKBH3 0.2 μM, RAD51C 4.0 μM
ALKBH3 [3] = target: T1, ALKBH3; experiment: Yeast two-hybrid with ALKBH3; format: binding; conditions: strain pJ69-4A; growth on dropout plates and lacZ reporter
Summary of the method: (§1)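 Full-length ALKBH2 or ALKBH3 fused to Gal4 binding domain (pGBKT7) was co-transformed with Gal4 activation domain (pACT2) fusions of RAD51, RAD51B, RAD51C, RAD51D, XRCC2 or XRCC3, or empty vectors. Transformants were selected on SD -Leu -Trp plates at 30°C for 2–3 days, then spotted on -His (triple) or -His -Ade (quadruple) dropout plates. lacZ was scored qualitatively by X-gal filter assay.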

ALKBH2 = experiment: Yeast two-hybrid with ALKBH2; format: binding, human; conditions: strain pJ69-4A; growth on dropout plates and lacZ reporter
Summary of the method: as §1

[4] = target: T2, His-tagged RAD51C (HIS-RAD51C) (human, UniProt O43502 1-376); experiment: pull-down
T2 sequence (looked up): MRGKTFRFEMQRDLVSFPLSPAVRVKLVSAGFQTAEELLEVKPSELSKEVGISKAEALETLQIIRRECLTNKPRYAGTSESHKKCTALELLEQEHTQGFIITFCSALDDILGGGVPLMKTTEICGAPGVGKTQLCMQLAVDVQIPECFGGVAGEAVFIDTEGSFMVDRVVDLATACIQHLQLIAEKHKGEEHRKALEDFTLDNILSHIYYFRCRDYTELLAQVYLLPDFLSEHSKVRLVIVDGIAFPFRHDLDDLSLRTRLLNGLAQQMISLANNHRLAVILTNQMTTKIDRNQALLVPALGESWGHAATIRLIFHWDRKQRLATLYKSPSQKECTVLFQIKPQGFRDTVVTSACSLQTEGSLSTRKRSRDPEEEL

ALKBH3 [5] = target: T1, ALKBH3; experiment: Steady-state; format: biochemical; conditions: 3′-tailed DNA 0.6–9.6 μM, ALKBH3 0.2 μM, RAD51C or RAD51CΔ42–52 4 μM, FDH-coupled
ALKBH3 [6] = target: T1, ALKBH3; conditions: ssDNA substrate; cited from earlier work
RAD51C = experiment: Yeast two-hybrid of ALKBH3 fragments with RAD51C; format: binding, human; conditions: ALKBH3 fragments (pGBKT7) with pACT2-RAD51C
Summary of the method: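 Yeast co-transformed with Gal4 binding-domain (pGBKT7) and activation-domain constructs were plated on SD −Leu −Trp at 30°C for 2–3 days. HIS and ADE2 reporters were scored by spotting onto −Leu −Trp −His or −Leu −Trp −His −Ade plates. lacZ was checked qualitatively by X-gal filter assay.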

[7] = target: T3, ALKBH3 protein (recombinant, used for ITC) (human, UniProt Q96Q83 1-286); experiment: ITC
T3 sequence (looked up): T1 sequence (Q96Q83 1-286)

QTAEELLEV [p33–41]
binding to ALKBH3 (ALKBH3 [1]): failed to bind ALKBH3 under these conditions

O=C(O)CCC(=O)O [succinate, reference compound]
inhibition of ALKBH3 with RAD51C present (ALKBH3 [2]): presence of RAD51C could not alleviate the inhibitory effect of ferrozine and succinate

O=S(=O)([O-])c1ccc(-c2nnc(-c3ccccn3)nc2-c2ccc(S(=O)(=O)[O-])cc2)cc1.[Na+].[Na+] [ferrozine, reference compound]
inhibition of ALKBH3 with RAD51C present (ALKBH3 [2]): presence of RAD51C could not alleviate the inhibitory effect of ferrozine and succinate

RAD51: human recombinase RAD51
yeast two-hybrid interaction with ALKBH3 (ALKBH3 [3]): not with RAD51
yeast two-hybrid interaction with ALKBH2 (ALKBH2): could not detect any interaction

B1: GST-ALKBH3 fusion protein (natural protein, human, UniProt Q96Q83 1-286, looked up)
chain: T1 sequence (Q96Q83 1-286)
binding result [4]: binds

B2: ALKBH3: human oxidative demethylase ALKBH3, tag-less recombinant (protein)
chain: T1 sequence (Q96Q83 1-286)
modifications: left off: Gal4 DNA-binding domain, end not stated, kept
Km (ALKBH3 [5]): 1.4 µM
Km (ALKBH3 [6]): 1.9 µM
kcat/KM (ALKBH3 [6]): 14500 M⁻¹ s⁻¹

B3: ALKBH3 (amino acids 175–286): C-terminal segment of ALKBH3 (protein)
chain: SLLCNLYRNEKDSVDWHSDDEPSLGRCPIIASLSFGATRTFEMRKKPPPEENGDYTYVERVKIPLDHGTLLIMEGATQADWQHRVPKEYHSREPRVNLTFRTVYPDPRGAPW
modifications: left off: Gal4 DNA-binding domain, end not stated, kept
yeast two-hybrid interaction with RAD51C (RAD51C): interacted with RAD51C

B4: RAD51CΔ53–66 (protein)
chain: MRGKTFRFEMQRDLVSFPLSPAVRVKLVSAGFQTAEELLEVKPSELSKEVGIECLTNKPRYAGTSESHKKCTALELLEQEHTQGFIITFCSALDDILGGGVPLMKTTEICGAPGVGKTQLCMQLAVDVQIPECFGGVAGEAVFIDTEGSFMVDRVVDLATACIQHLQLIAEKHKGEEHRKALEDFTLDNILSHIYYFRCRDYTELLAQVYLLPDFLSEHSKVRLVIVDGIAFPFRHDLDDLSLRTRLLNGLAQQMISLANNHRLAVILTNQMTTKIDRNQALLVPALGESWGHAATIRLIFHWDRKQRLATLYKSPSQKECTVLFQIKPQGFRDTVVTSACSLQTEGSLSTRKRSRDPEEEL
modifications: left off: Gal4 activation domain, end not stated, kept
yeast two-hybrid interaction with ALKBH3 (ALKBH3 [3]): remained unaffected

KPSELSKEVGI [synthetic peptide p42–52 of RAD51C]
Kd [7]: 4 µM
stoichiometry N [7]: 1
